Data on 35 compounds can be found in ChEMBL document CHEMBL4011662 (J Med Chem, 2017).

What all share (type): cell-based
The target in assay [1] is Probable G-protein coupled receptor 34 (Mus musculus, UniProt Q9R1K6). The experiment in a line: Agonist activity at mouse GPR34 expressed in HEK293 cells co-transfected with AP-TGFalpha/chimeric Galphaq/i1 assessed as induction of ectodomain shedding of membrane bound AP-TGFalpha after 1 hr. An outline of the steps:
(§1)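 HEK293A cells transiently co-transfected with AP-TGFα, chimeric Gαq/i1 and GPR34 (human for line 1, mouse for line 3) or empty vector (mock). After 24 h, cells were suspended in HBSS with 5 mM HEPES pH 7.4 and preincubated 30 min with 10 μM (final) Ki16425. Compounds in HBSS with 0.01% fatty acid-free BSA were added for 1 h at 37 °C. AP activity in medium and on cells was read as OD405 with p-NPP after 1 h at room temperature.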

Assay [2] addresses Probable G-protein coupled receptor 34 (Mus musculus) (UniProt Q9R1K6). Nature of the assay: Intrinsic activity at mouse GPR34 expressed in HEK293 cells co-transfected with AP-TGFalpha/chimeric […] assessed as induction of ectodomain shedding of membrane bound AP-TGFalpha after 1 hr relative to O-(Hydroxy(((2R,3R)-2-(((3-(2-((3-phenoxybenzyl)oxy)phenyl)- propanoyl)oxy)methyl)tetrahydro-2H-pyran-3-yl)oxy)phosphoryl)- L-serine. An outline of the steps: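 Relative intrinsic activity (RIA) was Emax/EC50 relative to that of a positive control agonist, whose RIA is defined as 1. Emax and EC50 came from sigmoid fits of receptor-specific AP-TGFα release in the HEK293A shedding assay, with human GPR34 for line 5 and mouse GPR34 for line 6, after 1 h at 37 °C.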

Assay [3] shares this target. The experiment in a line: Agonist activity at mouse GPR34 expressed in HEK293 cells co-transfected with AP-TGFalpha/chimeric Galphaq/i1 assessed as induction of ectodomain shedding of membrane bound AP-TGFalpha after 1 hr relative to control. The essentials:
(§2)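 Same AP-TGFα shedding set-up in HEK293A (human GPR34 for line 2, mouse for line 4). Release was the %AP-TGFα in medium minus vehicle, then minus the mock-transfected response. Emax (% AP-TGFα release) and LogEC50 came from four-parameter sigmoid fits of plateau or semiplateau curves, as mean ± SEM of n independent experiments.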

Assay [4] deals with T1, Probable G-protein coupled receptor 34 (Homo sapiens, UniProt Q9UPC5). Nature of the assay: Agonist activity at human GPR34 expressed in HEK293 cells co-transfected with AP-TGFalpha/chimeric Galphaq/i1 assessed as induction of AP-TGFalpha release after 1 hr. An outline of the steps: as §1
T1 sequence (Q9UPC5 whole entry): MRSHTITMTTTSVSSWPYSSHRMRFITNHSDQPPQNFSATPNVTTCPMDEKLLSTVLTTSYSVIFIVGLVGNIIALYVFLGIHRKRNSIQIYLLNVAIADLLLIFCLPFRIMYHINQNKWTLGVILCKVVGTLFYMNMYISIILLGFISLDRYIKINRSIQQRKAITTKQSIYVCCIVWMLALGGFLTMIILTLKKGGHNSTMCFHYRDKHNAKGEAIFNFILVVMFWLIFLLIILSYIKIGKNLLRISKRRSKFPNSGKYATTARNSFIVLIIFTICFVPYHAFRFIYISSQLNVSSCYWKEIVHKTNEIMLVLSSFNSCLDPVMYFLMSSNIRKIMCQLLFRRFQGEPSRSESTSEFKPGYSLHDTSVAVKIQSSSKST
Assay [5] deals with T1, Probable G-protein coupled receptor 34. The experiment in a line: Intrinsic activity at human GPR34 expressed in HEK293 cells co-transfected with AP-TGFalpha/chimeric Galphaq/i1 assessed as induction of AP-TGFalpha release after 1 hr relative to O-(Hydroxy(((2R,3R)-2-(((3-(2-((3-phenoxybenzyl)oxy)phenyl)- propanoyl)oxy)methyl)tetrahydro-2H-pyran-3-yl)oxy)phosphoryl)- L-serine.

Assay [6] shares this target. Nature of the assay: Agonist activity at human GPR34 expressed in HEK293 cells co-transfected with AP-TGFalpha/chimeric Galphaq/i1 assessed as induction of AP-TGFalpha release after 1 hr relative to control. An outline of the steps: as §2

Probable G-protein coupled receptor 34 (Mus musculus), sequence (Q9R1K6 whole entry, the tested form may be a part): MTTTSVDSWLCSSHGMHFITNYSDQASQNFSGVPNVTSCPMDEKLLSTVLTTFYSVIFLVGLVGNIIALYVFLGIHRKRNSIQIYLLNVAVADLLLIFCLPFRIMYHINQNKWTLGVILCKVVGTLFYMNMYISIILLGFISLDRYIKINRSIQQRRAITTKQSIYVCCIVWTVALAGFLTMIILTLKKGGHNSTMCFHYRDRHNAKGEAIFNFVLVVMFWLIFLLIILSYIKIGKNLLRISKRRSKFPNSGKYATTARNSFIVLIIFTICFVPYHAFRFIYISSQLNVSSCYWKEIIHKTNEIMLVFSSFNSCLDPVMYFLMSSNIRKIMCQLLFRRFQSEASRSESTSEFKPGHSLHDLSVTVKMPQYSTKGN
Probable G-protein coupled receptor 34 (Mus musculus, UniProt Q9R1K6), sequence (Q9R1K6 whole entry, the tested form may be a part): as above

Take `N[C@@H](COP(=O)(O)OCCCOC(=O)CCc1ccccc1OCc1cccc(OCc2ccccc2)c1)C(=O)O`: the EC50 in assay [1] is greater than 3 µM.

In general, Emax refers to the maximal effect, on the per cent scale that the assay sets. On to `CCc1ccc(Oc2cccc(COc3ccccc3CCC(=O)OCCCOP(=O)(O)OC[C@H](N)C(=O)O)c2)cc1`, for which the EC50 in assay [1] stood at 0.18 µM. Besides, in assay [2], the Intrinsic activity was 0.42. Besides, the Emax in assay [3] was 19.3%.

On to `CCCCCCCC/C=C\CCCCCCCC(=O)OCCCOP(=O)(O)OC[C@H](N)C(=O)O`, for which the EC50 in assay [1] is greater than 3 µM.

`CCCCCCOc1ccc(-c2ccc(Oc3cccc(COc4ccccc4CCC(=O)OCCCOP(=O)(O)OC[C@H](N)C(=O)O)c3)cc2)cc1`: the EC50 in assay [1] stood at 0.049 µM. Besides, in assay [2], the Intrinsic activity is 3.4. The maximal response (Emax) in assay [3] is 17.4%.

`CCCCCCOCC#CCOc1ccccc1CCC(=O)OCCCOP(=O)(O)OC[C@H](N)C(=O)O`: the EC50 in assay [1] was greater than 3 µM.

For `Cc1ccccc1Oc1cccc(COc2ccccc2CCC(=O)OCCCOP(=O)(O)OC[C@H](N)C(=O)O)c1`, the EC50 amounted to 0.65 µM in assay [1] and 0.18 µM in assay [4] (read-out: EC50). Besides, the Intrinsic activity was determined as 0.28 in assay [2] and 1.2 in assay [5]. The Emax in assay [3] amounted to 20.3%; in assay [6] it was 22%.

For `CCCCCCOc1cccc(COc2ccccc2CCC(=O)OCCCOP(=O)(O)OC[C@H](N)C(=O)O)c1`, in assay [1], the EC50 is greater than 3 µM.

For `CCCCCCCC/C=C\CCCCCCCC(=O)OC[C@@H](O)COP(=O)(O)OC[C@H](N)C(=O)O`, the Intrinsic activity in assay [2] stood at 0.26. Further, in assay [3], the Emax came out at 14%.

For the compound `CC(C)(C)c1ccccc1Oc1cccc(COc2ccccc2CCC(=O)OCCCOP(=O)(O)OC[C@H](N)C(=O)O)c1`, the EC50 in assay [1] is greater than 3 µM.

With `Nc1ccc(Oc2cccc(COc3ccccc3CCC(=O)OCCCOP(=O)(O)OC[C@H](N)C(=O)O)c2)cc1`, the EC50 in assay [1] was 2.7 µM. The Intrinsic activity in assay [2] came to 0.089. The Emax in assay [3] was 21.3%.

`N[C@@H](COP(=O)(O)OCCCOC(=O)CCc1ccccc1OCc1cccc(Oc2ccc(Br)cc2)c1)C(=O)O`: the EC50 in assay [1] came to 0.082 µM. For the same compound, the Intrinsic activity in assay [2] came out at 0.97. For the same compound, the Emax in assay [3] amounted to 17.7%.

For `CC(C)(C)c1ccc(Oc2cccc(COc3ccccc3CCC(=O)OCCCOP(=O)(O)OC[C@H](N)C(=O)O)c2)cc1`, the EC50 in assay [1] came out at 0.9 µM; in assay [4] (read-out: EC50), 0.3 µM. The Intrinsic activity in assay [2] came to 0.079; in assay [5], 0.7. In addition, the Emax in assay [3] is 16.9%; in assay [6], 28.2%.

Consider `Cc1cccc(Oc2cccc(COc3ccccc3CCC(=O)OCCCOP(=O)(O)OC[C@H](N)C(=O)O)c2)c1`, for which the EC50 in assay [1] worked out at 0.55 µM; in assay [4] (read-out: EC50) it was 0.23 µM. Also, the results for the Intrinsic activity in assay [2] and in assay [5] were 0.29 and 1.2, respectively. The Emax in assay [3] was 21.3%; in assay [6], 24.2%.

In the case of `N[C@@H](COP(=O)(O)OCCCOC(=O)CCc1ccccc1OCc1cccc(Oc2ccccc2)c1)C(=O)O`, the EC50 in assay [1] was 0.22 µM; in assay [4] (read-out: EC50) it was 0.09 µM; in assay [4] (read-out: pEC50 (converted)) it was 0.0955 µM. For the same compound, the Intrinsic activity in assay [2] came out at 0.48; in assay [5], 1.7. For the same compound, the Emax in assay [3] amounted to 19.4%; in assay [6], 21.7%.

Consider `N[C@@H](COP(=O)(O)OCCCOC(=O)CCc1ccccc1OCc1cccc(OC2CCCCC2)c1)C(=O)O`, for which the EC50 in assay [1] worked out at 0.8 µM. For the same compound, the Intrinsic activity in assay [2] came to 0.11. In assay [3], the Emax came out at 18.8%.

Regarding `COc1ccc(Oc2cccc(COc3ccccc3CCC(=O)OCCCOP(=O)(O)OC[C@H](N)C(=O)O)c2)cc1`, the EC50 in assay [1] turned out to be 0.26 µM. Moreover, in assay [2], the Intrinsic activity came to 0.28. Also, the Emax in assay [3] turned out to be 16.6%.

As to `N[C@@H](COP(=O)(O)OCCCOC(=O)CCc1ccccc1OCc1cccc(Cc2ccccc2)c1)C(=O)O`, the EC50 in assay [1] turned out to be 1.3 µM. In addition, the Intrinsic activity in assay [2] was 0.077. Further, the Emax in assay [3] amounted to 14.5%.

With `N[C@@H](COP(=O)(O)OCCCOC(=O)CCc1ccccc1OCc1cccc(Oc2ccccc2Cl)c1)C(=O)O`, the EC50 in assay [1] came to 1.2 µM. For the same compound, in assay [2], the Intrinsic activity turned out to be 0.069. The maximum response (Emax) in assay [3] was 19.8%.

With `CC(C)(C)c1ccc(-c2ccc(Oc3cccc(COc4ccccc4CCC(=O)OCCCOP(=O)(O)OC[C@H](N)C(=O)O)c3)cc2)cc1`, in assay [1], the EC50 turned out to be 0.0079 µM. The Intrinsic activity in assay [2] turned out to be 21. In assay [3], the Emax came out at 16.5%.

Take `N[C@@H](COP(=O)(O)OCCCOC(=O)CCc1ccccc1OCc1cccc(-c2ccccc2)c1)C(=O)O`: the EC50 in assay [1] was greater than 3 µM.

Take `N[C@@H](COP(=O)(O)OCCCOC(=O)CCc1ccccc1OCCCCCCOc1ccccc1)C(=O)O`: in assay [1], the EC50 is 1.2 µM. Further, in assay [2], the Intrinsic activity stood at 0.071. Further, the Emax in assay [3] is 20.7%.

`N#Cc1ccc(Oc2cccc(COc3ccccc3CCC(=O)OCCCOP(=O)(O)OC[C@H](N)C(=O)O)c2)cc1`: the EC50 in assay [1] was found to be 2 µM. Also, in assay [2], the Intrinsic activity stood at 0.041. The Emax in assay [3] was 18.3%.

As to `N[C@@H](COP(=O)(O)OCCCOC(=O)CCc1ccccc1OCc1cccc(Oc2ccc(Cl)c(Cl)c2)c1)C(=O)O`, the EC50 in assay [1] turned out to be 0.11 µM. Further, the Intrinsic activity in assay [2] amounted to 0.71. Besides, the Emax in assay [3] turned out to be 18%.

`N[C@@H](COP(=O)(O)OCCCOC(=O)CCc1ccccc1OCc1cccc(Oc2ccc(Cl)cc2)c1)C(=O)O`: the EC50 in assay [1] amounted to 0.12 µM. The Intrinsic activity in assay [2] came out at 0.76. Besides, the maximal effect (Emax) in assay [3] was determined as 17.8%.

Take `N[C@@H](COP(=O)(O)OCCCOC(=O)CCc1ccccc1OCc1cccc(Oc2ccc(-c3ccc(-c4ccccc4)cc3)cc2)c1)C(=O)O`: the EC50 in assay [1] was 0.018 µM; in assay [4] (read-out: EC50) it was 0.041 µM. Besides, the results for the Intrinsic activity in assay [2] and in assay [5] were 4.3 and 3.2, respectively. The figures for the Emax in assay [3] and in assay [6] were 11.6% and 17%, respectively.

For the compound `N[C@@H](COP(=O)(O)OCCCOC(=O)CCc1ccccc1OCCCCOc1ccccc1)C(=O)O`, the EC50 in assay [1] amounted to 1.7 µM. Also, in assay [2], the Intrinsic activity was found to be 0.033. Moreover, the Emax in assay [3] was found to be 6.1%.

As to `CCCCCCCCCCCOc1ccccc1CCC(=O)OCCCOP(=O)(O)OC[C@H](N)C(=O)O`, the EC50 in assay [1] was 1.6 µM. Besides, in assay [2], the Intrinsic activity turned out to be 0.04. Further, the Emax in assay [3] is 14.6%.

Turning to `N[C@@H](COP(=O)(O)O[C@@H]1CCCO[C@@H]1COC(=O)CCc1ccccc1OCc1cccc(Oc2ccccc2)c1)C(=O)O`, the EC50 in assay [1] is 0.18 µM; in assay [4] (read-out: EC50), 0.15 µM. For the same compound, the Intrinsic activity in assay [2] and in assay [5] was 1 each time. For the same compound, the Emax in assay [3] was found to be 21.3%; in assay [6], 25.6%.

For the compound `N[C@@H](COP(=O)(O)OCCCOC(=O)CCc1ccccc1OCc1cccc(Oc2ccc(F)cc2)c1)C(=O)O`, in assay [1], the EC50 turned out to be 0.12 µM. In assay [2], the Intrinsic activity was 0.66. Also, the Emax in assay [3] came to 18.7%.

As to `CC(C)(C)c1cccc(Oc2cccc(COc3ccccc3CCC(=O)OCCCOP(=O)(O)OC[C@H](N)C(=O)O)c2)c1`, the EC50 in assay [1] was 0.21 µM. Besides, the Intrinsic activity in assay [2] was determined as 0.39. For the same compound, in assay [3], the Emax worked out at 19.9%.

On to `Cc1ccc(Oc2cccc(COc3ccccc3CCC(=O)OCCCOP(=O)(O)OC[C@H](N)C(=O)O)c2)cc1`, for which the EC50 worked out at 0.039 µM in assay [1] and 0.027 µM in assay [4] (read-out: EC50). In addition, the Intrinsic activity in assay [2] was 3.7; in assay [5] it was 9.8. For the same compound, the Emax in assay [3] came out at 18.2%; in assay [6], 22.1%.

For `N[C@@H](COP(=O)(O)OCCCOC(=O)CCc1ccccc1OCc1cccc(Oc2ccc(I)cc2)c1)C(=O)O`, in assay [1], the EC50 came out at 0.1 µM. Further, the Intrinsic activity in assay [2] came out at 0.82. For the same compound, the Emax in assay [3] was found to be 19.1%.

As to `N[C@@H](COP(=O)(O)OCCCOC(=O)CCc1ccccc1OCc1cccc(Oc2ccc(-c3ccccc3)cc2)c1)C(=O)O`, the EC50 is 0.045 µM in assay [1] and 0.078 µM in assay [4] (read-out: EC50). For the same compound, the Intrinsic activity in assay [2] is 2.2; in assay [5] it was 2.1. Further, the Emax in assay [3] amounted to 17.8%; in assay [6] it was 23%.

Consider `Cc1ccccc1-c1ccc(Oc2cccc(COc3ccccc3CCC(=O)OCCCOP(=O)(O)OC[C@H](N)C(=O)O)c2)cc1`, for which, in assay [1], the EC50 was 0.078 µM. The Intrinsic activity in assay [2] is 0.94. Moreover, the maximal response (Emax) in assay [3] was found to be 13.4%.

In the case of `N[C@@H](COP(=O)(O)OCCCOC(=O)CCc1ccccc1OCc1cccc(Oc2cccc(Cl)c2)c1)C(=O)O`, the EC50 in assay [1] was found to be 0.17 µM. The Intrinsic activity in assay [2] was 0.53. Also, the Emax in assay [3] came to 17.1%.
